Laboratory results published in paper PMC9067284 (RSC Advances, 2019).

Assays:
[1] = biological target: T1, PDK3 (Homo sapiens, UniProt Q15120); assay: Fluorescence quenching binding study with purified PDK3
Summary of the method: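 Intrinsic tryptophan fluorescence quenching of refolded His-tagged human PDK3 (4 μM) at 25 ± 0.1 °C in 50 mM Tris pH 8.0. Test compounds come from 10–30 mM DMSO stocks and are titrated at 0.1–4.0 μM or 2–12 μM. Excitation 280 nm, emission 300–400 nm, blank subtracted, triplicates averaged. Ka and number of sites come from a modified Stern–Volmer plot.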

[2] = biological target: T1, PDK3; assay: Isothermal titration calorimetry of PDK3 with EA; assay type: binding; conditions: ITC, 25 °C, four-site model
Summary of the method: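 VP-ITC at 25 °C with PDK3 (30 μM) in the cell and 1% v/v DMSO added to the protein. Test compound is injected from the syringe: a 2 μl first injection, then 10 μl injections at 300 s intervals, stirring at 320 rpm. Heat of dilution is subtracted. The isotherm is fitted to a four-set-of-sites model for Ka, n, ΔH and ΔS.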

[3] = biological target: T1, PDK3; assay: Enzyme inhibition assay; assay type: biochemical
Summary of the method: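 Recombinant full-length human PDK3, His-tagged, expressed in E. coli BL21 Gold, purified from inclusion bodies by Ni-NTA and refolded by dialysis. Enzyme 5 μM with 200 μM ATP and test compound 0–30 μM, 15–20 min at 25 °C in 50 mM Tris, 100 mM NaCl, pH 8.0. Released phosphate read by malachite green at 620 nm against a 0.0–8 nmol phosphate standard curve. Triplicates, at least three independent experiments.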

[4] = system: HepG2 cells; assay: Cell proliferation MTT assay, HepG2; assay type: cell-based; conditions: Homo sapiens, HepG2, 48 h, read-out: IC50, cell growth inhibition
Summary of the method: (§1)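 Cells at 37 °C, 5% CO2: A549 in F12K medium; HepG2 and HEK293 in DMEM with 10% heat-inactivated FBS and 1% penicillin-streptomycin; kept under 30 passages. Test compound at 0–250 μM for 48 h in 200 μl, then MTT with absorbance at 570 nm. Viability is given as % of untreated control and plotted against concentration. Doxorubicin is the positive control.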

[5] = system: A549 cells; assay: Cell proliferation MTT assay, A549; assay type: cell-based; conditions: Homo sapiens, A549, 48 h, read-out: IC50, cell growth inhibition
Summary of the method: as §1

T1 sequence (Q15120 whole entry): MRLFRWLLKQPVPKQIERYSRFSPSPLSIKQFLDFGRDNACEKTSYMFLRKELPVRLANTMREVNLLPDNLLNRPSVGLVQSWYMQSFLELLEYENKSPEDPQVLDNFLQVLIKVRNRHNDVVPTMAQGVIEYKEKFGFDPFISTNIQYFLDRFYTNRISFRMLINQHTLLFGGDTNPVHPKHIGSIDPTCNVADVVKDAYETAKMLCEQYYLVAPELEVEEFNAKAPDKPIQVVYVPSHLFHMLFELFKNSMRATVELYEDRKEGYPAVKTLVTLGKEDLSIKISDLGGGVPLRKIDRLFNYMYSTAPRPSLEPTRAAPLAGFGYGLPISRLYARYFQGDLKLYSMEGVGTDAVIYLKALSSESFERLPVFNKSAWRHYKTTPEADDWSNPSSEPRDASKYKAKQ

COc1cc(CNC(=O)CCCC/C=C/C(C)C)ccc1O [Capsaicin]
Kd [1]: 271 nM

CC(C)=CCCC(C)=CC=O (mixture of isomers) [Citral]
Kd [1]: 177 nM

O=c1oc2c(O)c(O)cc3c(=O)oc4c(O)c(O)cc1c4c23 [Ellagic acid]
Kd [1]: 3.73 nM | ΔS1 (entropy change) ([2]; site 1): ΔS1 = 9.13 cal mol^−1 deg^−1 | ΔS2 (entropy change) ([2]; site 2): ΔS2 = −927 cal mol^−1 deg^−1 | ΔS3 (entropy change) ([2]; site 3): ΔS3 = −1950 cal mol^−1 deg^−1 | ΔS4 (entropy change) ([2]; site 4): ΔS4 = −2090 cal mol^−1 deg^−1 | Kd ([2]; Ka1 (association constant), site 1): 106 µM | Kd ([2]; Ka2 (association constant), site 2): 8.47 µM | Kd ([2]; Ka3 (association constant), site 3): 25.6 µM | Kd ([2]; Ka4 (association constant), site 4): 33.7 µM | IC50 [3]: ~5 µM | IC50 [4]: 36.7 ± 3.22 µM | IC50 [5]: 23.4 ± 1.33 µM

CCC(C)(C)C(=O)O[C@H]1C[C@@H](C)C=C2C=C[C@H](C)[C@H](CC[C@@H]3C[C@@H](O)CC(=O)O3)[C@H]21 [Simvastatin, reference compound]
Kd [1]: 2590 nM

C[C@H]1[C@H](C)CC[C@]2(C(=O)O)CC[C@]3(C)C(=CC[C@@H]4[C@@]5(C)CC[C@H](O)C(C)(C)[C@@H]5CC[C@]43C)[C@H]12 [Ursolic acid]
Kd [1]: 1760 nM

CC1(C)O[C@H]2CC(=O)OC[C@]23[C@H]2CC[C@@]4(C)[C@H](c5ccoc5)OC(=O)[C@H]5O[C@]54[C@]2(C)C(=O)C[C@@H]13 [Limonin]
Kd [1]: 31.6 nM

COc1cc(C=O)ccc1O [Vanillin]
Kd [1]: 5620 nM
